In PMC4201344 (ACS Chemical Biology, 2014):
Positions count from the first letter of the chain named. Entries after “also recorded” stand apart in the source; their conditions may differ.

Columns and labels:
[1] = system: GluClβ Y206 3,5-Me2-Phe; experiment: two-electrode voltage clamp, Xenopus laevis oocytes, nonsense suppression; format: cell-based, C. elegans; conditions: glutamate
Procedure, shortened: (§1)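 Site-specific TAG codon, read by 74mer THG73 tRNA ligated to dCA-acylated amino acid; NVOC removed by 5 min xenon-lamp irradiation just before injection. Oocytes coinjected with 37.5 ng mRNA plus ~1 μg/μL tRNA at 48 and 24 h pre-recording; unacylated 76mer tRNA served as read-through control.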

[2] = biological target: T1, GluClβ A17′T (Caenorhabditis elegans, UniProt Q17328, A294T); experiment: two-electrode voltage clamp, Xenopus laevis oocytes; format: cell-based, C. elegans; conditions: glutamate
T1 sequence (Q17328 23-434 A294T): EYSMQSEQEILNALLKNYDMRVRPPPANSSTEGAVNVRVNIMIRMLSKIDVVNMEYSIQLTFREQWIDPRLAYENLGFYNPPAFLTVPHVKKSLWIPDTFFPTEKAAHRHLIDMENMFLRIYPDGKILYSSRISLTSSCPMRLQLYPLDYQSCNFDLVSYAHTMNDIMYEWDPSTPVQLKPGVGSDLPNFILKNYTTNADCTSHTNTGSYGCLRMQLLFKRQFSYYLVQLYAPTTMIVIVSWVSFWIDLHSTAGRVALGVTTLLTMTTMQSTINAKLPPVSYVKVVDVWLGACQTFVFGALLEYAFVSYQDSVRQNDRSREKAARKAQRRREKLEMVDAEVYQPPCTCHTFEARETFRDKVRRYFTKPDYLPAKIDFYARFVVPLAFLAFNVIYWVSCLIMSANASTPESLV

[3] = biological target: T2, GluClβ with α signal peptide, T6′S, F96TAG Phe (Caenorhabditis elegans, UniProt Q17328, T283S); experiment: two-electrode voltage clamp, Xenopus laevis oocytes, nonsense suppression; format: cell-based, C. elegans; conditions: glutamate
T2 sequence (Q17328 23-434 T283S): T1 sequence (Q17328 23-434 A294T) with T261S, T272A
Procedure, shortened: as §1

[4] = biological target: GluClβ T6′S, Y206A (Caenorhabditis elegans, UniProt Q17328, T283S/Y232A); experiment: two-electrode voltage clamp, Xenopus laevis oocytes; format: cell-based, C. elegans; conditions: glutamate
Sequence of GluClβ T6′S, Y206A (Q17328 23-434 Y232A/T283S): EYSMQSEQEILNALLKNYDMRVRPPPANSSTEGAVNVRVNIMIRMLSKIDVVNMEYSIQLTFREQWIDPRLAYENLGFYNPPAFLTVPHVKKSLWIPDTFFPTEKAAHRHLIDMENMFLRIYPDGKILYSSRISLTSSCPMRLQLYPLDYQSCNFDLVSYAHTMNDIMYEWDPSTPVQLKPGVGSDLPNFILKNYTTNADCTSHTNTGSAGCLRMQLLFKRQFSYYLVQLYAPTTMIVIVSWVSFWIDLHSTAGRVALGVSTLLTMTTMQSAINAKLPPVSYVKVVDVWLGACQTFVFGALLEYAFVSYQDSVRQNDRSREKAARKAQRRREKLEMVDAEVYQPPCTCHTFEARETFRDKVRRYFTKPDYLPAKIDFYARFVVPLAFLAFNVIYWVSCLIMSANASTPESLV
Procedure, shortened: (§2)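 C. elegans GluClβ (mammalian codon-optimised) in pGEMhe, mutated by QuikChange; T7 mRNA. […] Voltage clamp at −60 mV in Ca-free ND96, pH 7.5. […] Peak currents taken from baseline, normalised, averaged per concentration, and fit to Hill equation (EC50, nH).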

[5] = biological target: T3, GluClβ with α signal peptide, T6′S, Y156F (Caenorhabditis elegans, UniProt Q17328, T283S/Y182F); experiment: as above; format: cell-based, C. elegans; conditions: glutamate
T3 sequence (Q17328 23-434 Y182F/T283S): T1 sequence (Q17328 23-434 A294T) with Y160F, T261S, T272A
Procedure, shortened: as §2

[6] = biological target: GluClβ L9′F (Caenorhabditis elegans, UniProt Q17328, L286F); experiment: as above; format: cell-based, C. elegans; conditions: glutamate
Sequence of GluClβ L9′F (Q17328 23-434 L286F): as the sequence (Q17328 23-434 Y232A/T283S) above, with A210Y, S261T, L264F counted along it
Procedure, shortened: as §2

[7] = biological target: GluClβ T13′S (Caenorhabditis elegans, UniProt Q17328, T290S); experiment: as above; format: cell-based, C. elegans; conditions: glutamate
Sequence of GluClβ T13′S (Q17328 23-434 T290S): as the sequence (Q17328 23-434 Y232A/T283S) above, with A210Y, S261T, T268S counted along it
Procedure, shortened: as §2

[8] = system: GluClβ with α signal peptide, T6′S, F96TAG F2–Phe; experiment: two-electrode voltage clamp, Xenopus laevis oocytes, nonsense suppression; format: cell-based, C. elegans; conditions: glutamate
[9] = biological target: GluClβ L9′V (Caenorhabditis elegans, UniProt Q17328, L286V); experiment: two-electrode voltage clamp, Xenopus laevis oocytes; format: cell-based, C. elegans; conditions: glutamate
Sequence of GluClβ L9′V (Q17328 23-434 L286V): as the sequence (Q17328 23-434 Y232A/T283S) above, with A210Y, S261T, L264V counted along it
Procedure, shortened: as §2

[10] = system: GluClβ with α signal peptide, T6′S, Y156TAG F3–Phe; experiment: two-electrode voltage clamp, Xenopus laevis oocytes, nonsense suppression; format: cell-based, C. elegans; conditions: glutamate
[11] = system: GluClα T2′A; conditions: otherwise glutamate-insensitive channel; cited from earlier work
[12] = biological target: GluClβ T6′S, R59E (Caenorhabditis elegans, UniProt Q17328, R85E/T283S); experiment: two-electrode voltage clamp, Xenopus laevis oocytes; format: cell-based, C. elegans; conditions: glutamate
Sequence of GluClβ T6′S, R59E (Q17328 23-434 R85E/T283S): as the sequence (Q17328 23-434 Y232A/T283S) above, with R63E, A210Y counted along it
Procedure, shortened: as §2

[13] = biological target: GluClβ with α signal peptide, T6′S (Caenorhabditis elegans, UniProt Q17328, T283S); experiment: as above; format: cell-based, C. elegans; conditions: glutamate
Sequence of GluClβ with α signal peptide, T6′S (Q17328 23-434 T283S): as the sequence (Q17328 23-434 Y232A/T283S) above, with A210Y counted along it
Procedure, shortened: as §2

[14] = biological target: GluClβ T6′S, T203A (Caenorhabditis elegans, UniProt Q17328, T229A/T283S); experiment: two-electrode voltage clamp, Xenopus laevis oocytes; format: cell-based, C. elegans; conditions: glutamate
Sequence of GluClβ T6′S, T203A (Q17328 23-434 T229A/T283S): as the sequence (Q17328 23-434 Y232A/T283S) above, with T207A, A210Y counted along it

[15] = biological target: GluClβ T6′S/T10′S (Caenorhabditis elegans, UniProt Q17328, T283S/T287S); experiment: as above; format: cell-based, C. elegans; conditions: glutamate
Sequence of GluClβ T6′S/T10′S (Q17328 23-434 T283S/T287S): as the sequence (Q17328 23-434 Y232A/T283S) above, with A210Y, T265S counted along it

[16] = system: GluClβ T6′S, Y206TAG F2–Phe (3,5-F2–Phe); experiment: two-electrode voltage clamp, Xenopus laevis oocytes, nonsense suppression; format: cell-based, C. elegans; conditions: glutamate

N[C@@H](CCC(=O)O)C(=O)O [glutamate]
receptor function [1]: nonfunctional
EC50 [2]: 58 ± 1 µM
Hill [2]: 2.8 ± 0.1
Imax [2]: 0.3–13 μA
EC50 [3]: 12 ± 1 µM
Hill [3]: 2.8 ± 0.3
Imax [3]: 0.1–4 μA
EC50 [4]: no response
EC50 [5]: 15 ± 1 mM
Hill [5]: 2.3 ± 0.2
Imax [5]: 1–5 μA
EC50 [6]: constitutively active
EC50 [7]: not functional; also recorded: no response
EC50 [8]: 4.7 ± 0.1 µM
Hill [8]: 4.1 ± 0.5
Imax [8]: 0.04–1 μA
EC50 [9]: no response
EC50 [10]: 65 ± 5 mM
Hill [10]: 1.7 ± 0.1
Imax [10]: 0.3–2 μA
glutamate sensitivity [11]: restore glutamate sensitivity
EC50 [12]: nonfunctional; also recorded: no response
Hill [13]: 2.7 ± 0.2
EC50 [14]: 640 ± 10 µM
Hill [14]: 2.3 ± 0.1
EC50 [15]: constitutive activity, some glutamate response
Imax [16]: 0.1–0.6 μA
EC50 ([16]; no plateau at highest concentration 100 mM): > 100 mM
